Experimental data as given in ChEMBL document CHEMBL1121524, “Studies of hypolipidemic agents. 1. Synthesis and hypolipidemic activities of alkoxycinnamic acid derivatives” (1980).

Legend:
Rattus norvegicus [1] = experiment: In vivo hypolipidemic activity, expressed as percent decrease in Triglyceride in rat, at dosage of 100 mg for 7 days.; assay type: functional
How it was run: (§1)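 Male Sprague-Dawley rats, 4 weeks old, kept on CE-2 chow for at least 1 week, then grouped (generally five per group). Compound was mixed into CE-2 powder and fed ad libitum for the stated period; controls received plain CE-2 powder. Diet level is given as mg/100 g (mg%), about equal to mg/kg/day. Total serum triglyceride was measured by the Ryan and Rasho method and reported as percent depression versus control group mean. Significance was p < 0.05.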

Rattus norvegicus [2] = species: Rattus norvegicus; experiment: Hypolipidemic activity expressed as percentage decrease in triglyceride in rat, at dosage of 50 mg for 7 days; assay type: functional; how it was run: as §1
Rattus norvegicus [3] = species: Rattus norvegicus; experiment: Hypolipidemic activity, expressed as percent decrease in serum cholesterol in rat, at dosage of 100 mg for 7 days by Zak et al method; assay type: functional
How it was run: as §1, with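 “cholesterol” for “triglyceride”, “Zak et al.” for “Ryan and Rasho”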

Rattus norvegicus [4] = experiment: In vivo hypolipidemic activity, expressed as percent decrease in serum cholesterol in rat, at dosage of 20 mg for 7 days.; assay type: functional
How it was run: as §1, with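 “cholesterol” for “triglyceride”, “Zak et al.” for “Ryan and Rasho”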

Rattus norvegicus [5] = species: Rattus norvegicus; experiment: Tested for the hypolipidemic activity, expressed as percent decrease in serum cholesterol in rat, at dosage of 50 mg for 7 days; assay type: functional
How it was run: as §1, with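 “cholesterol” for “triglyceride”, “Zak et al.” for “Ryan and Rasho”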

Rattus norvegicus [6] = experiment: In vivo hypolipidemic activity, expressed as percent decrease in serum triglyceride in rat, at dosage of 20 mg for 7 days.
Rattus norvegicus [7] = species: Rattus norvegicus; experiment: Tested for the hypolipidemic activity, expressed as percent decrease in Triglyceride in rat, at dosage of 100 mg for 3 days by Ryan and Rasho method; assay type: functional; how it was run: as §1
Rattus norvegicus [8] = species: Rattus norvegicus; experiment: Tested for the hypolipidemic activity, expressed as percent decrease in serum cholesterol in rat, at dosage of 100 mg for 3 days by Zak et al method; assay type: functional
How it was run: as §1, with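 “cholesterol” for “triglyceride”, “Zak et al.” for “Ryan and Rasho”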

Rattus norvegicus [9] = species: Rattus norvegicus; experiment: tested for the hypolipidemic activity, expressed as percent decrease in serum cholesterol in rat, at dosage of 10 mg for 7 days by Zak et al method; assay type: functional
How it was run: as §1, with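 “cholesterol” for “triglyceride”, “Zak et al.” for “Ryan and Rasho”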

Rattus norvegicus [10] = species: Rattus norvegicus; experiment: tested for the hypolipidemic activity, expressed as percent decrease in Triglyceride in rat, at dosage of 10 mg for 7 days by Ryan and Rasho method; assay type: functional; how it was run: as §1

Structure (SMILES) | Decrease (Rattus norvegicus [2]) [%] | Decrease (Rattus norvegicus [4]) [%] | Decrease (Rattus norvegicus [5]) [%] | Decrease (Rattus norvegicus [6]) [%] | Decrease (Rattus norvegicus [7]) [%] | Decrease (Rattus norvegicus [8]) [%] | other results
CCCCCCCCCCCCCCOc1ccc(/C=C(\C)C(=O)O)cc1 | 26 | 12 | 17 | 38 |  |  | Decrease (Rattus norvegicus [1]): 45%; Decrease (Rattus norvegicus [3]): 16%
CCCCCCCCCCCCCCCCOc1ccc(/C=C(\C)C(=O)OCCCCl)cc1 |  |  |  |  | 25 | 17 | 
C/C(=C\c1ccccc1)C(=O)OCC(O)CO (stereo not given) |  |  |  |  | 22 | 10 | 
CCCCCCCCCCCCCCCCOc1ccc(/C=C/C(=O)OCCCO)cc1 |  |  |  |  | 16 | 16 | 
CCCCCCCCCCCCCCCCOc1ccc(/C=C(\C)C(=O)OCCO)cc1 |  |  |  |  | 59 | 13 | 
CCCCCCCCCCCCCCCCOc1ccc(/C=C(\C)C(=O)OCCCO)cc1 |  |  |  |  | 43 | 6 | 
CCCCCCCCCCCCCCOc1ccc(/C=C(\C)C(=O)OCCC(=O)OC)cc1 | 37 | -1 | 30 | 7 |  |  | 
C/C(=C\c1ccc(Oc2ccccc2)cc1)C(=O)OCCCl | -6 | 15 | 14 | 22 |  |  | 
C=CCOc1ccc(/C=C/C(=O)OCC(O)CO)cc1 (stereo not given) |  |  |  |  | -14 | 12 | 
O=C(/C=C/c1ccc(Oc2ccccc2)cc1)OCC(O)CO (stereo not given) | 29 | 15 | 11 | 26 |  |  | 
CCCCCCCCCCCCCCOc1ccc(/C=C(\C)C(=O)OCC)cc1 | 34 | 6 | 7 | 37 |  |  | 
CCCCCCCCCCCCCCCCOc1ccc(/C=C/C(=O)OCCCCl)cc1 | 48 | 1 | 5 | 38 |  |  | Decrease (Rattus norvegicus [1]): 44%; Decrease (Rattus norvegicus [3]): 22%
C/C(=C\c1ccc(Oc2ccccc2)cc1)C(=O)OCC(O)CO (stereo not given) | 4 | 7 | 14 | -1 |  |  | 
CCCCCCCCCCCCCCCCOc1ccc(/C=C/C(=O)OCCO)cc1 |  | 18 |  | 26 |  |  | Decrease (Rattus norvegicus [1]): 57%; Decrease (Rattus norvegicus [3]): 24%
CCCCCCCCCCCCCCCCOc1ccc(/C=C/C(=O)OCCCOC(=O)/C=C/c2ccc(OCCCCCCCCCCCCCCCC)cc2)cc1 |  |  |  |  | -2 | 8 | 
CCCCCCCCCCCCCCCCOc1ccc(/C=C(\C)C(=O)O)cc1 | 25 | 9 | 17 | 1 |  |  | 
CCCCCCCCCCCCCCCCOc1ccc(/C=C(\C)C(=O)OCC(O)CO)cc1 (stereo not given) | 28 | 11 | 15 | 5 | 68 | 32 | 
CCCCCCCCCCCCOc1ccc(/C=C(\C)C(=O)OCC(O)CO)cc1 (stereo not given) | 53 | 16 | 26 | 33 |  |  | Decrease (Rattus norvegicus [9]): 9%; Decrease (Rattus norvegicus [10]): 10%
C=C(C)C(=O)OCCOC(=O)/C=C/c1ccc(Oc2ccccc2)cc1 |  |  |  |  | -15 | 14 | 
CCCCCCCCCCCCCCCCOc1ccc(/C=C/C(=O)OCCOC(=O)/C=C/c2ccc(OCCCCCCCCCCCCCCCC)cc2)cc1 |  |  |  |  | -4 | 9 | 
CCCCCCCCCCCCCCCCOc1ccc(/C=C(\C)C(=O)OCCS(=O)(=O)[O-])cc1.[Na+] |  |  |  |  | 36 | 8 | 
CCCCOc1ccc(/C=C/C(=O)OCCN2CCOCC2)cc1.Cl |  |  |  |  | -32 | -9 | 
CCCCCCCCCCCCCCOc1ccc(/C=C(\C)C(=O)OCC(O)CO)cc1 (stereo in doubt; 97) | 43 | 14 | 25 | 33 |  |  | Decrease (Rattus norvegicus [1]): 52%; Decrease (Rattus norvegicus [3]): 45%
